This note sets out measurements from ChEMBL document CHEMBL1125710, “Structure/activity and molecular modeling studies of the lophotoxin family of irreversible nicotinic receptor antagonists” (J Med Chem, 1991).

The EC50 is the concentration at which the effect is half-maximal. High values mean weaker potency, low ones greater potency.

Experiment [1] deals with T1, Acetylcholine receptor (Torpedo californica, UniProt P02710+P02712+P02714+P02718). The experiment in a line: In vitro inhibition of [125I]alpha-bungarotoxin binding to nicotinic acetylcholine receptor of Torpedo californica electric organ membranes. Type of experiment: tissue-based, Tetronarce californica. In short, it runs like this: (§1)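 Torpedo californica electric-organ membranes (ca. 1.0 pmol α-toxin sites) in 10 mM sodium phosphate pH 7.4 with 1.0 mM EDTA and 1.0 mM EGTA. Analogue in DMSO reacted 2 or 16 h at 23 °C, then 2-5-fold molar excess [125I]-α-bungarotoxin for 60 min. Duplicate aliquots filtered on DE81, washed, gamma-counted. Apparent EC50 is 50% inhibition of specific binding.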

Experiment [2] addresses Acetylcholine receptor (Torpedo californica) (UniProt P02710+P02712+P02718+P02714). The experiment can be described thus: In vitro ability to inhibit the binding of [125I]alpha-bungarotoxin to nicotinic acetylcholine receptor on membranes prepared from the electric organs of Torpedo californica; Not active. Particulars: Tetronarce californica. In short, it runs like this: as §1

Experiment [3] concerns the target T1, Acetylcholine receptor. The experiment can be described thus: In vitro ability to inhibit the binding of [125I]-alpha-bungarotoxin to nicotinic acetylcholine receptor on membranes prepared from the electric organs of Torpedo californica. In kind it is tissue-based, Tetronarce californica, Electric organ. An outline of the steps: as §1
In experiment [4] the target is T1, Acetylcholine receptor. The experiment in a line: In vitro ability to inhibit the binding of [125I]alpha-bungarotoxin to Nicotinic acetylcholine receptor on membranes prepared from the electric organs of Torpedo californica. In kind it is tissue-based, Tetronarce californica, Electric organ. In short, it runs like this: as §1

“And” between values parts separate entries of the source, which are not always exact repeats. Identical values can stand only once. The source made the active and inactive calls. The rule behind the calls is not given here.

T1 sequence (P02710 whole entry): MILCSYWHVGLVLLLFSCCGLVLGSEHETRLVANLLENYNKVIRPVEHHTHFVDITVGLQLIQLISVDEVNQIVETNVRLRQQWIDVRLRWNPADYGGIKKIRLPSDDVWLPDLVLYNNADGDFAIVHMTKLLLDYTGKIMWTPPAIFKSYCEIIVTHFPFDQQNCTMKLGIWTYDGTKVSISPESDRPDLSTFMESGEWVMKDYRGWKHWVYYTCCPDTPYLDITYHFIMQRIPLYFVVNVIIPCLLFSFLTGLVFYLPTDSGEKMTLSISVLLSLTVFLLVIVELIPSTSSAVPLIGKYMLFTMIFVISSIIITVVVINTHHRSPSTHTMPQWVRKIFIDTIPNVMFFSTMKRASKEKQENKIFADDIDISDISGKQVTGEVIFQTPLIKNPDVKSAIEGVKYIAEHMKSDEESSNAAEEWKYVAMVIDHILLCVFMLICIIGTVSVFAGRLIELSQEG
T1 sequence (P02712 whole entry): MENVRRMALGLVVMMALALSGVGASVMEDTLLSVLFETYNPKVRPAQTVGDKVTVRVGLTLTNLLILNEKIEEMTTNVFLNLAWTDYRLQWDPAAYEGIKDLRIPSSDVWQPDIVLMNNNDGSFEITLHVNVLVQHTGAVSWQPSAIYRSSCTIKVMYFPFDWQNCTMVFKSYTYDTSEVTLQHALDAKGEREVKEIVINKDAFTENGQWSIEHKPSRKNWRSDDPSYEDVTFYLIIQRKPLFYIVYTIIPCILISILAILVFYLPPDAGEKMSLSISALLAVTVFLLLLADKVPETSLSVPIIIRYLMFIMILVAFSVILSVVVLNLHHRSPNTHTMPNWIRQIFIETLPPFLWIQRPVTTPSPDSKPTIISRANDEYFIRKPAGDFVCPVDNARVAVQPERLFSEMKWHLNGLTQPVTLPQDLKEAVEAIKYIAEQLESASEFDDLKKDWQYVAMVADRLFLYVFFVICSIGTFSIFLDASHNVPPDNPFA
T1 sequence (P02718 whole entry): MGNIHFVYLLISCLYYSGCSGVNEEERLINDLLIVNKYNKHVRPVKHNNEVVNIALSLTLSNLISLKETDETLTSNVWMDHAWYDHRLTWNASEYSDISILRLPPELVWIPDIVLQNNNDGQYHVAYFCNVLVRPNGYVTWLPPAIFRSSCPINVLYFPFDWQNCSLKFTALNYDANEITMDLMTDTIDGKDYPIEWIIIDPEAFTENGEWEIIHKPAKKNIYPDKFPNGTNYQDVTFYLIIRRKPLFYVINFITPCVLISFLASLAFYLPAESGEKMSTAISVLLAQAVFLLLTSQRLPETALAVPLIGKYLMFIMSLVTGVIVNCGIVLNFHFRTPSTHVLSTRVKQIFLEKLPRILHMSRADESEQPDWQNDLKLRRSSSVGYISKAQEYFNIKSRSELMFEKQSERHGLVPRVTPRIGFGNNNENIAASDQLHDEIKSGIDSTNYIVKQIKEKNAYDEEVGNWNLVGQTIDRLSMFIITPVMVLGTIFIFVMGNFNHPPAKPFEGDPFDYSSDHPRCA
T1 sequence (P02714 whole entry): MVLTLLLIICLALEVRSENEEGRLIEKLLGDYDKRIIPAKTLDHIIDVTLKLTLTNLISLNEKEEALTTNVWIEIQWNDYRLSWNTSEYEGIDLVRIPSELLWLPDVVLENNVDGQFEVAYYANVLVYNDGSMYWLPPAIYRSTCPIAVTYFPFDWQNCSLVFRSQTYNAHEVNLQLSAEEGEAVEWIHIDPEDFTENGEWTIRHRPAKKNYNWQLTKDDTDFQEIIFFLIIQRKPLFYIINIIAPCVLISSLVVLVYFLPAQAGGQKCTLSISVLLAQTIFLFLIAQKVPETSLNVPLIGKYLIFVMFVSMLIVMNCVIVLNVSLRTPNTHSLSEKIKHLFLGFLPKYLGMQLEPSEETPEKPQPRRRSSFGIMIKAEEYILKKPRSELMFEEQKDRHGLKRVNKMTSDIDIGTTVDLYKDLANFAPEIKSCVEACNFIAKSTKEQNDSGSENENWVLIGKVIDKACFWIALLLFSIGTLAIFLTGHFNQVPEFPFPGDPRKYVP

Consider `C=C(C)[C@@H]1CC2=C(CO)C=C(O2)[C@@H]2O[C@@]2(C)C[C@H]2OC(=O)[C@@]3(O[C@H]23)[C@@H](OC(C)=O)C1`, for which the half-maximal effective concentration (EC50) on Acetylcholine receptor [1] was 44.7 µM.

`C=C(C)[C@@H]1CC2=C(C(=O)OC)C=C(O2)[C@@H]2O[C@@]2(C)C[C@@H]2C=C(C(=O)O2)[C@@H](OC(C)=O)C1` [ACETOXYPUKALIDE] showed a half-maximal effective concentration (EC50) at Acetylcholine receptor [1] of 91.2 µM.

Regarding `C=C(C(=O)OC)[C@H]1CC2O[C@@](O)(/C(C)=C\C(=O)/C=C(/C)C[C@H]3OC(=O)[C@@]24O[C@H]34)[C@@H]1OC(C)=O`, the “Log EC50” value in experiment [2] is “inactive”.

For the molecule `C=C(C)[C@@H]1CC2=C(C(=O)OC)C=C(O2)[C@@H]2O[C@@]2(C)C[C@H]2OC(=O)[C@@]3(O[C@H]23)[C@@H](OC(C)=O)C1`, the EC50 on Acetylcholine receptor [1] was 126 µM.

Regarding `C=C(C)[C@H]1CCC2=C[C@@H](C/C(C)=C/C3=CC(C(=O)OC)=C(C1)O3)OC2=O`, the “Log EC50” value in experiment [2] was “inactive”.

Consider `C=C(C(=O)OC)[C@H]1C[C@H](OC(C)=O)C2=C[C@@H](C[C@]3(C)O[C@H]3C3=CC(C)=C(O3)[C@@H]1OC(C)=O)OC2=O`, for which, at Acetylcholine receptor [1], it took 7.41 µM to reach a half-maximal effect (EC50).

Molecule `C=C(C)[C@H]1C[C@H](OC(C)=O)C2=C[C@@H](C[C@]3(C)O[C@H]3C3=CC(C)=C(O3)[C@@H]1OC(C)=O)OC2=O` had an EC50 at Acetylcholine receptor [1] of 14.5 µM.

Regarding `C=C(C)[C@H]1C[C@H](OC(C)=O)[C@@]23O[C@@H]2[C@@H](C[C@](C)(O)/C=C2/C=C(C=O)C(OCC)(C1)O2)OC3=O`, the “Log EC50” value in experiment [2] was “inactive”.

`CC(=O)O[C@H]1C[C@H](C2(C)CO2)[C@@H](OC(C)=O)C2=C(C)C=C(O2)[C@@H]2O[C@@]2(C)C[C@H]2OC(=O)[C@@]13O[C@H]23` (stereo partly drawn) gave an EC50 on Acetylcholine receptor [1] of 25.1 µM.

On to `C=C(CO)[C@H]1C[C@H](OC(C)=O)[C@@]23O[C@@H]2[C@@H](C[C@]2(C)O[C@H]2C2=CC(C)=C(O2)[C@@H]1OC(C)=O)OC3=O`, for which the EC50 at Acetylcholine receptor [1] was 2.09 µM.

The molecule `COc1cc2c3cc1Oc1cc(ccc1O)C[C@@H]1c4c(cc(OC)c(O)c4Oc4ccc(cc4)C[C@@H]3N(C)CC2)CC[N+]1(C)C` showed an EC50 at Acetylcholine receptor [3] of 3200 µM.

As for `C=C(C)[C@H]1CCC2=C[C@@H](C[C@]3(C)O[C@H]3C3=CC(C(=O)OC)=C(C1)O3)OC2=O`, the “Log EC50” value in experiment [2] is “inactive”.

Take `C=C(C)[C@@H]1CC2=C(C=O)C=C(O2)[C@@H]2O[C@@]2(C)C[C@@H]2C=C(C(=O)O2)[C@@H](OC(C)=O)C1` [DEOXYLOPHOTOXIN]: the EC50 at Acetylcholine receptor [1] is 115 µM.

Molecule `C=C(CO)[C@H]1C[C@H](O)[C@@]23O[C@@H]2[C@@H](C[C@]2(C)O[C@H]2C2=CC(C)=C(O2)[C@@H]1OC(C)=O)OC3=O` gave an EC50 at Acetylcholine receptor [1] of 25.7 µM.

Regarding `C=C(C=O)[C@H]1C[C@H](OC(C)=O)[C@@]23O[C@@H]2[C@@H](C[C@]2(C)O[C@H]2C2=CC(C)=C(O2)[C@@H]1OC(C)=O)OC3=O`, the EC50 on Acetylcholine receptor [4] was 2.88 µM and 9.33 µM.

On Acetylcholine receptor [1], `CC(=O)O[C@H]1C[C@H](C2(C)CO2)[C@@H](OC(C)=O)C2=C(C)C=C(O2)[C@@H]2O[C@@]2(C)C[C@@H]2C=C1C(=O)O2` (stereo partly drawn) showed an EC50 of 12 µM. This counts as double-digit micromolar.

In the case of `C=C(C)[C@H]1CCC2=C[C@@H](C[C@]3(C)O[C@H]3C3=CC(C=O)=C(C1)O3)OC2=O`, the “Log EC50” value in experiment [2] is “inactive”.

Take `C=C(CO)[C@H]1C[C@H](OC(C)=O)[C@@]23O[C@@H]2[C@@H](CC2(C)O[C@H]2C2=CC(C)=C(O2)[C@@H]1O)OC3=O` (single isomer, unassigned): the EC50 on Acetylcholine receptor [1] was 81.3 µM.

As to `C=C(C)[C@H]1CC2O[C@@](O)(/C(C)=C\C(=O)/C=C(/C)C[C@H]3OC(=O)[C@@]24O[C@H]34)[C@@H]1OC(C)=O`, in experiment [2], the “Log EC50” value is “inactive”.

Consider `C=C(CO)[C@H]1C[C@H](OC(C)=O)[C@@]23O[C@@H]2[C@@H](CC2(C)O[C@H]2C2=CC(C)=C(O2)[C@@H]1OC(C)=O)OC3O` (single isomer, unassigned), for which, in experiment [2], the “Log EC50” value was “inactive”.

Regarding `C=C(CO)[C@H]1C[C@H](O)[C@@]23O[C@@H]2[C@@H](CC2(C)O[C@H]2C2=CC(C)=C(O2)[C@@H]1OC(C)=O)OC3O` (single isomer, unassigned), the “Log EC50” value in experiment [2] was “inactive”.

With `C=C(C=O)[C@@H]1CC2=C(C(=O)OC)C=C(O2)[C@@H]2O[C@@]2(C)C[C@H]2OC(=O)[C@@]3(O[C@H]23)[C@@H](OC(C)=O)C1`, the EC50 at Acetylcholine receptor [1] was 105 µM.

Regarding `COC(=O)c1cc2oc1C[C@@H](C(C)C)CCC1C[C@@H](C[C@](C)(O)C2)OC1=O`, the “Log EC50” value in experiment [2] is “inactive”.
